Where “and” joins values, the source holds several entries; their conditions need not be identical. Identical values can stand only once. Calls of active or inactive are those of the source.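 The calls were made as follows: active = compounds lowering the signal whose fitted half-maximal concentration is at most ten times their top tested dose; inconclusive = flat curve with a 30 to 70% drop, or poor fit; inactive = rising signal, flat curve, or potency beyond limit.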
Test system: not listed separately
Experiment: HIF pathway activation under zinc exposure, dose response, mechanism study for HIF pathway activator project, U2OS HRE-luc cells, zinc medium, dry powder (AID 504324)
Conditions: U2OS HRE-luciferase reporter, zinc medium, luminescence; at 38 µM (top of the series)
Summary of the method: (§1)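 Assay system: human osteosarcoma U2OS cells stably expressing 3×HRE-driven luciferase reporter. Buffer or medium: phenol red-free DMEM, 10% FBS, plus 50 µM zinc sulfate. Compound dosing: 8-point, 3-fold compound series. Schedule: cells plated 24 h before dosing, compound exposure 24 h, 37 °C. Measured by: Steady-Glo luciferase luminescence.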

Row | SMILES | activity change, negative = decrease
1 | O=C(c1cc(-c2ccccc2)on1)N1CCN(c2ccncc2)CC1 | -13.1% (inactive)
2 | O=C(NCCCN1CCOCC1)c1cc(-c2ccccc2)on1 | 1480% (inactive)
3 | c1ccc(-c2nnc(-c3ccccn3)nc2N2CCC(C3CCCCC3)C2)cc1 (configuration not stated) | 4900% (inactive)
4 | c1ccc(CNc2nc(-c3ccccn3)nnc2-c2ccccc2)cc1 | 5410% (inactive)
5 | Oc1ccc(CN2CCC3CCCCC3C2)c2cccnc12 (configuration not stated) | 916% (inactive)
6 | OCC1CCN(c2nc(-c3ccccn3)nnc2-c2ccccc2)CC1 | 1330% (inactive)
7 | Cc1ccc(NC(=O)c2cc(-c3ccccc3)on2)cn1 | 21.6% (inactive)
8 | Cn1c(-c2ccccc2)cnc1Nc1nc(-c2ccccn2)nnc1-c1ccccc1 | 210% (inactive)
9 | Cc1cccc(Nc2nc(-c3ccccn3)nnc2-c2ccccc2)n1 | 4620% (inactive)
10 | O=C(Nc1nc2ccccc2s1)c1cc(-c2ccccc2)on1 | 12.6% (inactive)
11 | C=CCNc1nc(-c2ccccn2)nnc1-c1ccccc1 | 5230% (inactive)
12 | c1ccc(-c2nnc(-c3ccccn3)nc2NCC2CC2)cc1 | 5580% (inactive)
13 | c1ccc(-c2nnc(-c3ccccn3)nc2NCCN2CCOCC2)cc1 | 3780% (inactive)
14 | CN1CCN(C(=O)c2cc(-c3ccccc3)on2)CC1 | 13.1% (inactive)
15 | c1ccc(-c2nnc(-c3ccccn3)nc2N2CCN(c3ccncc3)CC2)cc1 | 4830% (inactive)
16 | c1ccc(-c2nnc(-c3ccccn3)nc2NCCCN2CCOCC2)cc1 | 5050% (inactive)
17 | O=C(Nc1nc(-c2ccccc2)cs1)c1cc(-c2ccccc2)on1 | -11.2% (inactive)
18 | O=C(NC1CCc2ccccc2C1)c1cc(-c2ccccc2)on1 (configuration not stated) | -9.29% (inactive)
19 | COc1ccc(CNc2nc(-c3ccccn3)nnc2-c2ccccc2)cc1 | 5130% (inactive)
20 | O=C(c1cc(-c2ccccc2)on1)N1CCC(N2CCOCC2)CC1 | -1.04% (inactive)
21 | Cc1ccc(CNc2nc(-c3ccccn3)nnc2-c2ccccc2)cc1 | 6080% (inactive)

Row | SMILES | activity change, negative = decrease
22 | Clc1cccc(CNc2nc(-c3ccccn3)nnc2-c2ccccc2)c1 | 4600% (inactive)
23 | CC(C)(C)CCNC(=O)c1cc(-c2ccccc2)on1 | 651% (inactive)
24 | OCC1CCN(Cc2ccc(O)c3ncccc23)CC1 | 29.9% (inactive)
25 | Cc1ccccc1CNC(=O)c1cc(-c2ccccc2)on1 | 25.4% (inactive)
26 | Cn1c(NC(=O)c2cc(-c3ccccc3)on2)nc2ccccc21 | -2.21% (inactive)
27 | CCCCNC(=O)c1cc(-c2ccccc2)on1 | 1050% (inactive)
28 | Cc1cccc(CNc2nc(-c3ccccn3)nnc2-c2ccccc2)c1 | 6280% (inactive)
29 | O=C(c1cc(-c2ccccc2)on1)N1CCc2cccnc21 | 44% (inactive)
30 | Cc1ccccc1CNc1nc(-c2ccccn2)nnc1-c1ccccc1 | 5380% (inactive)
31 | C[C@@H](Nc1nc(-c2ccccn2)nnc1-c1ccccc1)C1CCCCC1 | 4780% (inactive)
32 | COc1cccc(CNc2nc(-c3ccccn3)nnc2-c2ccccc2)c1 | 4540% (inactive)
33 | O=C(NCCCCO)c1cc(-c2ccccc2)on1 | 1710% (inactive)
34 | O=C(NCCN1CCCCC1)c1cc(-c2ccccc2)on1 | 56.5% (inactive)
35 | C[C@H](Nc1nc(-c2ccccn2)nnc1-c1ccccc1)C1CCCCC1 | 5570% (inactive)
36 | Cc1cccc(NC(=O)c2cc(-c3ccccc3)on2)n1 | 39.8% (inactive)
37 | c1ccc(CCNc2nc(-c3ccccn3)nnc2-c2ccccc2)cc1 | 4750% (inactive)
38 | C[C@@H](Nc1nc(-c2ccccn2)nnc1-c1ccccc1)c1ccccc1 | 4300% (inactive)
39 | CC(C)(C)c1ccc(CNc2nc(-c3ccccn3)nnc2-c2ccccc2)cc1 | 3790% (inactive)
40 | Oc1ccc(CN2CCc3ccccc3C2)c2cccnc12 | -77.2% (inactive) and 47.2% (inactive)
41 | Oc1ccc(CN2CCC(Cc3ccccc3)CC2)c2cccnc12 | 27.6% (inactive)
42 | N#CC1(c2ccccc2)CCN(Cc2ccc(O)c3ncccc23)CC1 | 208% (inactive)

Row | SMILES | activity change, negative = decrease
43 | c1ccc(-c2nnc(-c3ccccn3)nc2NCCc2ccccn2)cc1 | 4700% (inactive)
44 | c1ccc(-c2nnc(-c3ccccn3)nc2NCc2ccccn2)cc1 | 3330% (inactive)
45 | O=C(Nc1cn2ccccc2n1)c1cc(-c2ccccc2)on1 | 41.5% (inactive)
46 | CN(C)c1nc(-c2ccccn2)nnc1-c1ccccc1 | 3380% (inactive)
47 | OCCCNc1nc(-c2ccccn2)nnc1-c1ccccc1 | 3730% (inactive)
48 | Cc1ccc(Nc2nc(-c3ccccn3)nnc2-c2ccccc2)cn1 | 2240% (inactive)
49 | O=C(NCCCO)c1cc(-c2ccccc2)on1 | 811% (inactive)
50 | O=C(NCc1ccccc1)c1cc(-c2ccccc2)on1 | 64% (inactive)
51 | c1ccc(-c2csc(Nc3nc(-c4ccccn4)nnc3-c3ccccc3)n2)cc1 | 315% (inactive)
52 | Cn1c(-c2ccccc2)cnc1NC(=O)c1cc(-c2ccccc2)on1 | 19% (inactive)
53 | c1ccc(-c2nnc(-c3ccccn3)nc2N2CCC(N3CCOCC3)CC2)cc1 | 4120% (inactive)
54 | O=C(c1cc(-c2ccccc2)on1)N1CCC(N2CCCC2)CC1 | 6.15% (inactive)
55 | O=C(NCC1CCCCC1)c1cc(-c2ccccc2)on1 | 158% (inactive)
56 | Cc1ccc(CNc2nc(-c3ccccn3)nnc2-c2ccccc2)cc1C | 4550% (inactive)
57 | c1ccc(-c2nnc(-c3ccccn3)nc2NCc2cccnc2)cc1 | 3620% (inactive)
58 | c1ccc(-c2ccc(CNc3nc(-c4ccccn4)nnc3-c3ccccc3)cc2)cc1 | 3920% (inactive)
59 | c1ccc(-c2cccc(CNc3nc(-c4ccccn4)nnc3-c3ccccc3)c2)cc1 | 4810% (inactive)
60 | CC(Nc1nc(-c2ccccn2)nnc1-c1ccccc1)c1ccccc1 (configuration not stated) | 4380% (inactive)
61 | CN(C)CCNC(=O)c1cc(-c2ccccc2)on1 | 31.3% (inactive)
62 | O=C(c1cc(-c2ccccc2)on1)N1CCC(CO)CC1 | 14.3% (inactive)
63 | Cc1ccc(CNC(=O)c2cc(-c3ccccc3)on2)cc1 | 10.4% (inactive)

Row | SMILES | activity change, negative = decrease
64 | O=C(NCCN1CCOCC1)c1cc(-c2ccccc2)on1 | 1440% (inactive)
65 | O=C(NCCCn1ccnc1)c1cc(-c2ccccc2)on1 | 1800% (inactive)
66 | O=C(NCC1CC1)c1cc(-c2ccccc2)on1 | 798% (inactive)
67 | COc1ccccc1N1CCN(Cc2ccc(O)c3ncccc23)CC1 | 52.8% (inactive)
68 | Cc1cccc(CNC(=O)c2cc(-c3ccccc3)on2)c1 | -6.77% (inactive)
69 | CC(C)(C)CCNc1nc(-c2ccccn2)nnc1-c1ccccc1 | 7490% (inactive) and 6820% (inactive)
70 | Oc1ccc(CNC2Cc3ccccc3C2)c2cccnc12 | 314% (inactive)
71 | c1ccc(-c2nnc(-c3ccccn3)nc2NCC2CCOCC2)cc1 | 3680% (inactive)
72 | CC(C)(C)OC(=O)N1CCN(Cc2ccc(O)c3ncccc23)CC1 | 28.3% (inactive)
73 | O=C(Nc1ncc(-c2ccccc2)o1)c1cc(-c2ccccc2)on1 | 18.1% (inactive)
74 | c1ccc(-c2cnc(Nc3nc(-c4ccccn4)nnc3-c3ccccc3)s2)cc1 | 44.9% (inactive)
75 | O=C(NC1Cc2ccccc2C1)c1cc(-c2ccccc2)on1 | 146% (inactive)
76 | O=C(Nc1nnc(-c2ccccc2)s1)c1cc(-c2ccccc2)on1 | 6.48% (inactive)
77 | c1ccc(-c2nnc(Nc3nc(-c4ccccn4)nnc3-c3ccccc3)s2)cc1 | 161% (inactive)
78 | CC1CN(Cc2ccc(O)c3ncccc23)CC(C)O1 (configuration not stated) | 4.72% (inactive)
79 | CN1CCN(c2nc(-c3ccccn3)nnc2-c2ccccc2)CC1 | 1500% (inactive)
80 | O=C(Nc1ccc2ccccc2n1)c1cc(-c2ccccc2)on1 | 22.8% (inactive)
81 | O=C(Nc1ncc2ccccc2n1)c1cc(-c2ccccc2)on1 | 152% (inactive)
82 | O=C(Nc1cnc2ccccc2c1)c1cc(-c2ccccc2)on1 | 17.3% (inactive)
83 | c1ccc(-c2nnc(-c3ccccn3)nc2NCC2CCCCC2)cc1 | 8340% (inactive)
84 | c1ccc(-c2nnc(-c3ccccn3)nc2N2CCC(c3ccccc3)C2)cc1 (configuration not stated) | 5380% (inactive)

Test system: U2OS HRE-luciferase reporter, zinc medium, luminescence
Experiment: as above
Conditions: not given
Summary of the method: as §1

Row | SMILES | AC50
85 | Oc1ccc(CNC2CCc3ccccc32)c2cccnc12 (configuration not stated) | > 38 µM (inactive)
86 | c1ccc(-c2nnc(-c3ccccn3)nc2Nc2nc3ccccc3s2)cc1 | 5.6 µM
87 | c1ccc(-c2nnc(-c3ccccn3)nc2Nc2cnc3ccccc3n2)cc1 | 10.6 µM
